Reference: article PMC5372383 (Nature, 2017)

How the values were obtained:
iCas9-MOLM-13 cells = test: RNA-seq of JQ1-treated iCas9-MOLM-13 cells; format: cell-based, human; details: iCas9-MOLM-13, 50 nM JQ1 24 h vs DMSO
HeLa cells = test: JQ1 proliferation in HeLa cells; format: cell-based, human; details: GFP, AF9 or ENL sgRNAs, n = 5
How it was run: (§1)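 HeLa and U2OS cells were kept in DMEM with 10% FBS, 2 mM L-glutamine, penicillin/streptomycin and plasmocin. They were transduced with GFP, AF9 or ENL sgRNAs by spin infection at 1500 rcf, 35°C for 90 min, then selected or sorted 48 h after infection. Cells were treated with JQ1, and viability was measured by CellTiter-Glo luminescence.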

MOLM-13 cells = test: JQ1 proliferation / viability; format: cell-based, human; details: MOLM-13, sgRNA depletion; proliferation normalized to DMSO, n = 5
How it was run: (§2)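 MLL-rearranged leukaemia lines were grown in RPMI with 10% FBS, 2 mM L-glutamine, penicillin/streptomycin and plasmocin. Cells were transduced with sgRNAs (MOLM-13) or shNT/shENL shRNAs (panel) by spin infection (1500 rcf, 35°C, 90 min), then selected or sorted 48 h post infection. They were exposed to JQ1 or DMSO, and viability was read by CellTiter-Glo luminescence. MOLM-13 proliferation was normalised to DMSO.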

leukaemia cell lines = format: cell-based, human; details: shENL vs shNT, MLL-rearranged leukaemia cells, n = 3
How it was run: as §2

U2OS cells = test: JQ1 proliferation in U2OS cells; format: cell-based, human; details: GFP, AF9 or ENL sgRNAs, n = 5
How it was run: as §1

[1] = target: ENL YEATS mutants (alanine mutation of the “R-Kac”-binding residues), ITC; test: ITC

Compound	JQ1-induced transcriptional changes on ENL depletion, including MYC (iCas9-MOLM-13 cells)	JQ1 sensitivity on ENL silencing, HeLa (HeLa cells)	sensitivity to JQ1 on depletion of ENL or other SEC components (MOLM-13 cells)	JQ1 sensitivity on ENL silencing (leukaemia cell lines)	JQ1 sensitivity on ENL silencing, U2OS (U2OS cells)	fold affinity drop against the wild type [1]
Cc1sc2c(c1C)C(c1ccc(Cl)cc1)=N[C@@H](CC(=O)OC(C)(C)C)c1nnc(C)n1-2 [JQ1]	markedly enhanced JQ1-induced transcriptional changes	not in HeLa	sensitized MOLM-13 cells	Increased JQ1 sensitivity	not in HeLa or U2OS cells	
H3_(17–28)K27ac peptide (from UniProt P68431 18-29)						2.3 fold
